# Active and inactive are the calls of the source. The calls are words filed in the database; no cut-off is given here.
# Key:
# Mus musculus [1] = assay: Toxicity in Swiss-Webster mouse formalin-induced pain model assessed as induction of abdominal writhing at >4 mg/kg, ip; format: organism-based, Abdomen; conditions: in vivo
# Procedure, shortened: (§1)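 Mice received compound or vehicle (0.9% NaCl) i.p. 10 min before formalin (1.25%) injected subcutaneously into the hind paw. Lifting, favouring, licking, shaking and flinching were scored blind as total duration per 5-min bin over 60 min. 8-10 animals per group; one-way ANOVA with Bonferroni test.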
# Cannabinoid receptor 1 [2] = target: T1, Cannabinoid receptor 1 (Homo sapiens, UniProt P21554); assay: Agonist activity at human recombinant CB1 receptor expressed in CHO cell membranes by [35S]GTPgammaS binding assay; format: functional
# T1 sequence (P21554 whole entry): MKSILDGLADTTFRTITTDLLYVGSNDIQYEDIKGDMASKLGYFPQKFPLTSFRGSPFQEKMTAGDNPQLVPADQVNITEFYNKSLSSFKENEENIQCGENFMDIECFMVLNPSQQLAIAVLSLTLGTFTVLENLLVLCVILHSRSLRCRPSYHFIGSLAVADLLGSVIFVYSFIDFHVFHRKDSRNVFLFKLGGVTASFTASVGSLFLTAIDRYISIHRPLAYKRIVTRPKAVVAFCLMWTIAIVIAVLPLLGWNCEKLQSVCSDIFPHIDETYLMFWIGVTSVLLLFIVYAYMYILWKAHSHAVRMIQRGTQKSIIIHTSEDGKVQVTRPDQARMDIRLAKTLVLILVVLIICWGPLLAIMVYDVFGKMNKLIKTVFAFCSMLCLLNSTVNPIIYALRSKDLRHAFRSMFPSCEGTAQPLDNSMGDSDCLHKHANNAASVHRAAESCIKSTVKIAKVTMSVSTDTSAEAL
# Procedure, shortened: (§2)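 Membranes from CHO cells stably expressing human CB1 or CB2, 50 µg protein per well, in Tris buffer with 100 mM NaCl, 5 mM MgCl2, 1 mM DTT, 1 mM EDTA, 0.1% BSA, pH 7.4. Incubated 60 min at 30°C with 0.1 nM [35S]GTPγS, 30 µM GDP and compound in DMSO. Nonspecific binding defined with 30 µM GTPγS. Filtration and scintillation counting. Percent change relative to DMSO control, n=6. EC50/Emax from sigmoidal fit.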
# Mus musculus [3] = assay: Antinociceptive activity in Swiss-Webster mouse assessed as reduction in second phase of formalin-induced nociceptive behavior at 3 and 4 mg/kg, ip; format: functional, organism-based; set-up: dose 4 mg/kg; procedure, shortened: as §1
# Cannabinoid receptor 2 [4] = target: T2, Cannabinoid receptor 2 (Homo sapiens, UniProt P34972); assay: Agonist activity at human recombinant CB2 receptor expressed in CHO cell membranes by [35S]GTPgammaS binding assay; format: functional; procedure, shortened: as §2
# T2 sequence (P34972 whole entry): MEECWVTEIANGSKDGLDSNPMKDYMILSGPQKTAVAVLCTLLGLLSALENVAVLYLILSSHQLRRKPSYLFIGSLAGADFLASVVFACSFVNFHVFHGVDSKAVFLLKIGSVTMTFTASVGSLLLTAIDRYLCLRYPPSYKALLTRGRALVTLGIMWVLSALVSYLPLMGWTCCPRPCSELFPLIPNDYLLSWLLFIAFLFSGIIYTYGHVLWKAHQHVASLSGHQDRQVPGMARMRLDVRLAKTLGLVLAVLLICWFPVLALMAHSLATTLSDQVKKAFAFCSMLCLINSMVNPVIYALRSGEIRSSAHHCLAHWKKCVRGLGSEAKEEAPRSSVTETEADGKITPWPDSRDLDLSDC
# Homo sapiens [5] = species: Homo sapiens; assay: Selectivity index, ratio of Ki for human recombinant CB1 receptor to Ki for human recombinant CB2 receptor
# Cannabinoid receptor 2 [6] = target: T2, Cannabinoid receptor 2; assay: Displacement of [3H]CP-55,940 from human recombinant CB2 receptor expressed in HEK293 cell membranes
# [7] = target: T3, Transient receptor potential cation channel subfamily V member 1 (Homo sapiens, UniProt Q8NER1); assay: Agonist activity at human recombinant TRPV1 expressed in HEK293 cells assessed as increase in intracellular calcium level by fluorescence assay; format: cell-based
# T3 sequence (Q8NER1 whole entry): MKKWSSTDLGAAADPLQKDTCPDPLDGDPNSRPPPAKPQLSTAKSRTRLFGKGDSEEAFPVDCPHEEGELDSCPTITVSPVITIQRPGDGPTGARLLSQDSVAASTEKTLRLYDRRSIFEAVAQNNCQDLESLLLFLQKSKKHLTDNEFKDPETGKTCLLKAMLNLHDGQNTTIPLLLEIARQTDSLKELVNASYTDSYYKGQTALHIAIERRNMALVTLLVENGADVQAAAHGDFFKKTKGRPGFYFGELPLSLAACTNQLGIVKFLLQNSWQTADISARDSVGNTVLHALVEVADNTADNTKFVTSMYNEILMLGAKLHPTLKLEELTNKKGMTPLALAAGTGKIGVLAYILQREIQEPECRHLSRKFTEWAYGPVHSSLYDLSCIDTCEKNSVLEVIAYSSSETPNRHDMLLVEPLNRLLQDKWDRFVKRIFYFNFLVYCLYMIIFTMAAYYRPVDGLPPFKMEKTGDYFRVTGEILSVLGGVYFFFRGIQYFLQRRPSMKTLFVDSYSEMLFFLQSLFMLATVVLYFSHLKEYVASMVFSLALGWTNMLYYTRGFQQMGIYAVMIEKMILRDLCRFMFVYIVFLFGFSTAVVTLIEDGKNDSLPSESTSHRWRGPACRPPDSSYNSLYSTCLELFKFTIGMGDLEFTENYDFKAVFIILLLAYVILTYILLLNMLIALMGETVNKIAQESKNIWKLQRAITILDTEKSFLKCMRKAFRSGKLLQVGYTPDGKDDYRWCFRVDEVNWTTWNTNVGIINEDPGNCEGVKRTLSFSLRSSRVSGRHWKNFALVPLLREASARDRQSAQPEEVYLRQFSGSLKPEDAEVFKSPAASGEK
# Procedure, shortened: (§3)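 HEK293 cells stably expressing human TRPV1 were loaded with Fluo-4-AM (4 µM, 1 h, room temperature). Cells stirred in Tyrode's buffer pH 7.4; fluorescence read at ex 488/em 516 nm, 25 °C. Wild-type HEK293 response subtracted. Efficacy as percent of 4 µM ionomycin. EC50 from sigmoidal fit, n=3.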
# Cannabinoid receptor 1 [8] = target: T1, Cannabinoid receptor 1; assay: Agonist activity at human recombinant CB1 receptor expressed in CHO cell membranes assessed as stimulation of [35S]GTPgammaS binding relative to basal level; format: functional; procedure, shortened: as §2
# [9] = target: T3, Transient receptor potential cation channel subfamily V member 1; assay: Agonist activity at human recombinant TRPV1 expressed in HEK293 cells assessed as increase in intracellular calcium level by fluorescence assay relative to ionomycin; format: cell-based; procedure, shortened: as §3
# [10] = Cytotoxicity against mouse NIH/3T3 cells after 24 hrs by neutral red assay; format: cell-based; conditions: NIH3T3, 24 h
# Procedure, shortened: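 NIH3T3 mouse fibroblasts in DMEM with 10% FCS were seeded and after 24 h exposed to compound in DMSO (5-200 µM, six replicates) for 24 h. Viability measured by neutral red uptake (3 h dye incubation, then acetic acid/ethanol extraction). IC50 derived.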
# Mus musculus [11] = assay: Antinociceptive activity in Swiss-Webster mouse assessed as reduction in second phase of formalin-induced nociceptive behavior at 4 mg/kg, ip after 40 mins; format: functional, organism-based; set-up: dose 4 mg/kg; procedure, shortened: as §1
# Cannabinoid receptor 1 [12] = target: T1, Cannabinoid receptor 1; assay: Displacement of [3H]CP-55,940 from human recombinant CB1 receptor expressed in HEK293 cell membranes
# [13] = target: T4, Transient receptor potential cation channel subfamily A member 1 (Rattus norvegicus, UniProt Q6RI86); assay: Agonist activity at rat recombinant TRPA1 expressed in HEK293 cells assessed as increase in intracellular calcium level by fluorescence assay; format: cell-based
# T4 sequence (Q6RI86 whole entry): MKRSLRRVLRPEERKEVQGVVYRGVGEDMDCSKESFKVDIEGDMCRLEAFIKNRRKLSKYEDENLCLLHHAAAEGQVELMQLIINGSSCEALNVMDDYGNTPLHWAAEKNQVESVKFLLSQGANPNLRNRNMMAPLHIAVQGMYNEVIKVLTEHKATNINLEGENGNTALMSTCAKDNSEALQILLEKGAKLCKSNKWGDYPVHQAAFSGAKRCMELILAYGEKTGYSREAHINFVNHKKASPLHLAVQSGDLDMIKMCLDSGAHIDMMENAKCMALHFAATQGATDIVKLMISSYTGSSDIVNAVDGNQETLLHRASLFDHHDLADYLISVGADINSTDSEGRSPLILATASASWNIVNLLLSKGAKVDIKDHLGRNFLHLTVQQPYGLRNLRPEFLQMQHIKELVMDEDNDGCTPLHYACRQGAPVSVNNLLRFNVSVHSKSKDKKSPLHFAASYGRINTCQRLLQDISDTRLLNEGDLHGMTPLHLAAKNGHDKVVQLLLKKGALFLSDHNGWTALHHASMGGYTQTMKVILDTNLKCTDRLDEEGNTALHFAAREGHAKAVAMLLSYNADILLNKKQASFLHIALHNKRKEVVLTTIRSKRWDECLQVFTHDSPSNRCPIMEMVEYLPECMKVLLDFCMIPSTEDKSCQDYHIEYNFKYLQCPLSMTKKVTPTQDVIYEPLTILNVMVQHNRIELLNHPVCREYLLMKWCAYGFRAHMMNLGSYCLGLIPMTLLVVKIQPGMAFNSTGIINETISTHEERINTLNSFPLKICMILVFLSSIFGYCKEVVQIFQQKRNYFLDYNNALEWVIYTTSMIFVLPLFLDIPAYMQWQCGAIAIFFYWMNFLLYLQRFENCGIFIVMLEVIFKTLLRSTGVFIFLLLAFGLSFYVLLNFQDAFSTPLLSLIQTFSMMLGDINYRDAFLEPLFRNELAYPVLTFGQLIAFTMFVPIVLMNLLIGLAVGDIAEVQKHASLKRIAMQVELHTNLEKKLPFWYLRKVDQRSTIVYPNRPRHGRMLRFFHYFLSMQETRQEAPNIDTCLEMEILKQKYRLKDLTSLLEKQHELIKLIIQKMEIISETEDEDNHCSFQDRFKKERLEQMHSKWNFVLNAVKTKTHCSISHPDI
# Procedure, shortened: as §3, with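 “expressing rat TRPA1” for “expressing human TRPV1”, “7.4; [Ca2+]i” for “7.4;”, “of 100” for “of 4”, “µM allyl isothiocyanate.” for “µM ionomycin.”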
# [14] = target: T4, Transient receptor potential cation channel subfamily A member 1; assay: Antagonist activity at rat recombinant TRPA1 expressed in HEK293 cells assessed as reduction in isothiocynate-induced increase in intracellular calcium response by fluorescence assay; format: cell-based
# Procedure, shortened: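 Rat TRPA1-HEK293 cells loaded with Fluo-4 in Tyrode's buffer pH 7.4, 25 °C. Compound given as a 5 min pre-incubation before 100 µM allyl isothiocyanate. IC50 for half-maximal inhibition of the agonist-evoked [Ca2+]i rise, n=3.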
# Cannabinoid receptor 2 [15] = target: T2, Cannabinoid receptor 2; assay: Agonist activity at human recombinant CB2 receptor expressed in CHO cell membranes assessed as stimulation of [35S]GTPgammaS binding relative to basal level; format: functional; procedure, shortened: as §2
# [16] = target: T3, Transient receptor potential cation channel subfamily V member 1; assay: Antagonist activity against human recombinant TRPV1 expressed in HEK293 cells assessed as reduction in capsaicin-induced intracellular calcium response pre-incubated 5 mins before capsaicin addition by fluorescence assay; format: cell-based
# Procedure, shortened: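 Human TRPV1-HEK293 cells loaded with Fluo-4 in Tyrode's buffer pH 7.4, 25 °C. Compound added 5 min before 0.1 µM capsaicin. IC50 taken as half-maximal inhibition of the capsaicin-induced [Ca2+]i rise, n=3.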
# [17] = target: Transient receptor potential cation channel subfamily A member 1 (Rattus norvegicus) (UniProt Q6RI86); assay: Agonist activity at rat recombinant TRPA1 expressed in HEK293 cells assessed as increase in intracellular calcium level by fluorescence assay relative to isothiocyanate; format: cell-based
# Transient receptor potential cation channel subfamily A member 1 (Rattus norvegicus), sequence (Q6RI86 whole entry): as above
# Procedure, shortened: as §3, with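 “expressing rat TRPA1” for “expressing human TRPV1”, “7.4; [Ca2+]i” for “7.4;”, “of 100” for “of 4”, “µM allyl isothiocyanate.” for “µM ionomycin.”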
# Homo sapiens [18] = species: Homo sapiens; assay: Selectivity index, ratio of Ki for human recombinant CB2 receptor to Ki for human recombinant CB1 receptor
smiles,measurement,setting,value
C=CCNC(=O)CCCCCCCOc1cc(O)cc(C(C)(C)CCCCCC)c1,Activity,Mus musculus [1],Toxic
same,EC50,Cannabinoid receptor 1 [2],138 nM
same,Activity,Mus musculus [3],Active
same,EC50,Cannabinoid receptor 2 [4],44.7 nM
same,Ratio Ki,Homo sapiens [5],0.98
same,Ki,Cannabinoid receptor 2 [6],7.36 nM
same,EC50,[7],6.9 µM
same,Emax,Cannabinoid receptor 1 [8],60.6%
same,Efficacy,[9],18.6%
same,IC50,[10],188 µM
same,Activity,Mus musculus [11],Active
same,Ki,Cannabinoid receptor 1 [12],7.22 nM
same,EC50,[13],2700 nM
same,IC50,[14],7.4 µM
same,Emax,Cannabinoid receptor 2 [15],13.4%
same,IC50,[16],23.9 µM
same,Efficacy,[17],51.3%
same,Ratio Ki,Homo sapiens [18],1.02

# Reference: ChEMBL document CHEMBL3351868, “Structure-affinity relationships and pharmacological characterization of new alkyl-resorcinol cannabinoid receptor ligands: Identification of a dual cannabinoid receptor/TRPA1 channel agonist” (Bioorg Med Chem, 2014)
